Experimental data as given in ChEMBL document CHEMBL2062360, “Distinct biological effects of golgicide a derivatives on larval and adult mosquitoes” (2012).

How the values were obtained:
Type in all cases: functional
Aedes aegypti [1] = assay: Insecticidal activity against Aedes aegypti assessed as ovarian follicle size at 0.7 mM administered 1 hr post human blood-meal measured after 47 hrs (reference value: 482.6+/-4.8 um)
Anopheles stephensi [2] = assay: Insecticidal activity against Anopheles stephensi second instar larvae assessed as mortality at 0.2 mM after 24 hrs by microscopic analysis relative to control
Outline: (§1)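 Second instar larvae of Ae. aegypti and An. stephensi were exposed to compounds added directly to the culture media, with DMSO as the vehicle control. Larval mortality was scored 24 h later and reported as mean with SEM, with statistical testing against control.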

Aedes aegypti [3] = assay: Insecticidal activity against Aedes aegypti second instar larvae assessed as mortality at 0.2 mM after 24 hrs by microscopic analysis relative to control; outline: as §1
Anopheles stephensi [4] = assay: Insecticidal activity against Anopheles stephensi second instar larvae assessed as mortality after 24 hrs by microscopic analysis relative to control; outline: as §1
Aedes aegypti [5] = assay: Insecticidal activity against Aedes aegypti second instar larvae assessed as mortality after 24 hrs by microscopic analysis relative to control; outline: as §1
[6] = Selectivity ratio of mortality against Anopheles stephensi second instar larvae to mortality against Aedes aegypti second instar larvae

Question: For NCc1ccc([C@@H]2Nc3c(F)cc(F)cc3[C@@H]3C=CC[C@@H]32)cc1 (racemic), which Activity (Aedes aegypti [1]) is on record?
Answer: 301.5 um

Question: What about the Activity (Anopheles stephensi [2]) of the same compound?
Answer: 81.7%

Question: What about the Activity (Aedes aegypti [3]) of the same compound?
Answer: 91.7%

Question: And the LC50 (Anopheles stephensi [4])?
Answer: 100 µM

Question: And the LC50 (Aedes aegypti [5])?
Answer: 200 µM

Question: For Fc1cc(F)c2c(c1)[C@@H]1C=CC[C@@H]1[C@H](c1cccnc1)N2, which Ratio [6] is on record?
Answer: 5

Question: And the Activity (Aedes aegypti [1])?
Answer: 270 um

Question: And the Activity (Anopheles stephensi [2])?
Answer: 83.4%

Question: What about the Activity (Aedes aegypti [3]) of the same compound?
Answer: 18.1%

Question: Which results are given for CC(C)(C)[C@@H]1Nc2c(F)cc(F)cc2[C@@H]2C=CC[C@H]12 (racemic)?
Answer: Ratio [6]: 5; Activity (Aedes aegypti [1]): 326.2 um; Activity (Anopheles stephensi [2]): 86.4%; Activity (Aedes aegypti [3]): 15.4%

Question: What does the source list for Fc1cc(F)c2c(c1)[C@@H]1C=CC[C@@H]1[C@@H](c1cccnc1)N2?
Answer: Ratio [6]: 5; Activity (Aedes aegypti [1]): 407.7 um; Activity (Anopheles stephensi [2]): 57.5%; Activity (Aedes aegypti [3]): 12.3%

Question: With Fc1cc(F)c2c(c1)[C@@H]1C=CC[C@@H]1[C@H](c1ccccc1)N2 as the compound, how does the Activity (Aedes aegypti [1]) read?
Answer: 235.1 um

Question: And the Activity (Anopheles stephensi [2])?
Answer: 0%

Question: And the Activity (Aedes aegypti [3])?
Answer: 0%

Question: With CC(=O)N1c2c(F)cc(F)cc2[C@@H]2C=CC[C@@H]2[C@@H]1c1cccnc1 (racemic) as the compound, how does the Activity (Aedes aegypti [1]) read?
Answer: 442.7 um

Question: And the Activity (Anopheles stephensi [2])?
Answer: 0%

Question: And the Activity (Aedes aegypti [3])?
Answer: 1.7%

Question: With N#Cc1ccc([C@@H]2Nc3c(F)cc(F)cc3[C@@H]3C=CC[C@@H]32)cc1 (racemic) as the compound, how does the Activity (Aedes aegypti [1]) read?
Answer: 309.5 um

Question: And the Activity (Anopheles stephensi [2])?
Answer: 0%

Question: What about the Activity (Aedes aegypti [3]) of the same compound?
Answer: 0%

Question: Which Activity (Aedes aegypti [1]) does the source give for Fc1cc(F)c2c(c1)[C@H]1C=CC[C@H]1[C@H](c1cccnc1)N2 here?
Answer: 433.6 um

Question: What about the Activity (Anopheles stephensi [2]) of the same compound?
Answer: 0%

Question: And the Activity (Aedes aegypti [3])?
Answer: 1.5%

Question: For Fc1cc(F)c2c(c1)[C@@H]1C=CC[C@@H]1[C@H](c1ccc(C(F)(F)F)cc1)N2 (racemic), which Activity (Aedes aegypti [1]) is on record?
Answer: 230.4 um

Question: And the Activity (Anopheles stephensi [2])?
Answer: 0%

Question: And the Activity (Aedes aegypti [3])?
Answer: 5.9%

Question: Which Activity (Aedes aegypti [1]) does the source give for CC(=O)NCc1ccc([C@@H]2Nc3c(F)cc(F)cc3[C@@H]3C=CC[C@@H]32)cc1 (racemic) here?
Answer: 375.4 um

Question: What about the Activity (Anopheles stephensi [2]) of the same compound?
Answer: 0%

Question: And the Activity (Aedes aegypti [3])?
Answer: 0%

Question: Which Activity (Aedes aegypti [1]) does the source give for Fc1cc(F)c2c(c1)[C@@H]1C=CC[C@@H]1C(c1cccnc1)N2 (mixture of isomers) here?
Answer: 291.8 um

Question: Which results are given for Fc1cc(F)c2c(c1)[C@@H]1C=CC[C@@H]1[C@H](c1ccc(CNCc3ccc(C(F)(F)F)cc3)cc1)N2 (racemic)?
Answer: Activity (Aedes aegypti [1]): 297.5 um; Activity (Anopheles stephensi [2]): 0%; Activity (Aedes aegypti [3]): 0%

Question: Which Ratio [6] does the source give for Fc1cc(F)c2c(c1)[C@@H]1C=CC[C@@H]1[C@H](c1cncs1)N2 (racemic) here?
Answer: 5

Question: And the Activity (Aedes aegypti [1])?
Answer: 330.8 um

Question: What about the Activity (Anopheles stephensi [2]) of the same compound?
Answer: 37.6%

Question: And the Activity (Aedes aegypti [3])?
Answer: 0%

Question: Which Activity (Aedes aegypti [1]) does the source give for Fc1cc(C(F)(F)F)cc2c1NC(c1cccnc1)[C@H]1CC=C[C@@H]21 (mixture of isomers) here?
Answer: 315 um

Question: What about the Activity (Anopheles stephensi [2]) of the same compound?
Answer: 0%

Question: And the Activity (Aedes aegypti [3])?
Answer: 5.3%

Question: Which Activity (Aedes aegypti [1]) does the source give for Fc1cccc2c1N[C@@H](c1cccnc1)[C@H]1CC=C[C@@H]21 (racemic) here?
Answer: 312.1 um

Question: What about the Activity (Anopheles stephensi [2]) of the same compound?
Answer: 100%

Question: And the Activity (Aedes aegypti [3])?
Answer: 91.4%

Question: What about the LC50 (Anopheles stephensi [4]) of the same compound?
Answer: 200 µM

Question: And the LC50 (Aedes aegypti [5])?
Answer: 200 µM

Question: For Fc1cc(F)c2c(c1)[C@@H]1C=CC[C@@H]1[C@H](c1ccccn1)N2 (racemic), which Activity (Aedes aegypti [1]) is on record?
Answer: 287.5 um

Question: What about the Activity (Anopheles stephensi [2]) of the same compound?
Answer: 100%

Question: And the Activity (Aedes aegypti [3])?
Answer: 100%

Question: What about the LC50 (Anopheles stephensi [4]) of the same compound?
Answer: 100 µM

Question: What about the LC50 (Aedes aegypti [5]) of the same compound?
Answer: 100 µM

Question: With Fc1cc(F)c2c(c1)[C@@H]1C=CC[C@@H]1[C@H](c1ccc(CNCc3ccc4ccccc4c3)cc1)N2 (racemic) as the compound, how does the Activity (Aedes aegypti [1]) read?
Answer: 255.9 um

Question: And the Activity (Anopheles stephensi [2])?
Answer: 0%

Question: And the Activity (Aedes aegypti [3])?
Answer: 0%

Question: Which Activity (Aedes aegypti [1]) does the source give for Fc1cc(F)c2c(c1)[C@H]1C=CC[C@H]1[C@@H](c1cccnc1)N2 here?
Answer: 408.2 um

Question: What about the Activity (Anopheles stephensi [2]) of the same compound?
Answer: 0%

Question: And the Activity (Aedes aegypti [3])?
Answer: 4.7%

Question: With Fc1ccc2c(c1)[C@@H]1C=CC[C@@H]1[C@H](c1cccnc1)N2 (racemic) as the compound, how does the Activity (Aedes aegypti [1]) read?
Answer: 343.8 um

Question: What about the Activity (Anopheles stephensi [2]) of the same compound?
Answer: 0%

Question: And the Activity (Aedes aegypti [3])?
Answer: 0%

Question: With CN1CCC(NCc2ccc([C@@H]3Nc4c(F)cc(F)cc4[C@@H]4C=CC[C@@H]43)cc2)CC1 (racemic) as the compound, how does the Activity (Aedes aegypti [1]) read?
Answer: 275.3 um

Question: And the Activity (Anopheles stephensi [2])?
Answer: 100%

Question: What about the Activity (Aedes aegypti [3]) of the same compound?
Answer: 100%

Question: And the LC50 (Anopheles stephensi [4])?
Answer: 50 µM

Question: What about the LC50 (Aedes aegypti [5]) of the same compound?
Answer: 50 µM

Question: Which Activity (Aedes aegypti [1]) does the source give for CN1c2c(F)cc(F)cc2[C@@H]2C=CC[C@@H]2[C@@H]1c1cccnc1 (racemic) here?
Answer: 416.3 um

Question: And the Activity (Anopheles stephensi [2])?
Answer: 100%

Question: And the Activity (Aedes aegypti [3])?
Answer: 96.2%

Question: And the LC50 (Anopheles stephensi [4])?
Answer: 100 µM

Question: What about the LC50 (Aedes aegypti [5]) of the same compound?
Answer: 100 µM

Question: For CCCCCCCNCc1ccc([C@@H]2Nc3c(F)cc(F)cc3[C@@H]3C=CC[C@@H]32)cc1 (racemic), which Activity (Aedes aegypti [1]) is on record?
Answer: 243.4 um

Question: What about the Activity (Anopheles stephensi [2]) of the same compound?
Answer: 0%

Question: What about the Activity (Aedes aegypti [3]) of the same compound?
Answer: 0%
